# Source: ChEMBL document CHEMBL1133507, “Novel bronchodilators: synthesis, transamination reactions, and pharmacology of a series of pyrazino[2,3-c][1,2,6]thiadiazine 2, 2-dioxides” (2000)
# The source made the active and inactive calls. No cut-off for these calls is given here.
# Key:
# Assay type in all cases: functional
# Cavia porcellus [1] = species on record: Cavia porcellus; test: Tracheal relaxing activity expressed as minimum inhibitory concentration required to obtain a inhibitory response by more than 50%
# How it was run: (§1)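 Tracheal relaxation was tested over several concentrations, each in duplicate. The value is the lowest concentration (µg/mL) giving more than 50% inhibition of the response.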
# Cavia porcellus [2] = species on record: Cavia porcellus; test: Bronchodilatory activity in vitro by tracheal tone inhibition at 30 ug/mL in guinea pig tracheal muscle.; conditions: Muscle tissue
# How it was run: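 In vitro tracheal relaxation. Percent inhibition was recorded with 30 µg/mL test compound, each concentration assayed in duplicate. Inhibition above 50% was taken as pharmacologically significant.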
# Cavia porcellus [3] = species on record: Cavia porcellus; test: Tracheal relaxing activity expressed as minimum inhibitory concentration required to obtain a inhibitory response by more than 50%; NA denotes no activity at 30 ug/mL.; how it was run: as §1
MIC (Cavia porcellus [1]),MIC (Cavia porcellus [3]),Structure (SMILES),inhibition at 30 µg/mL (Cavia porcellus [2])
–,inactive,CCc1nc2c(nc1C)C(N)=NS(=O)(=O)N2CC,0%
10 µg/mL,–,CCCc1cnc2c(n1)C(N)=NS(=O)(=O)N2CC,90%
–,inactive,CCc1nc2c(nc1CC)N(CC)S(=O)(=O)N=C2N,0%
–,inactive,CCN1c2ncc(-c3ccccc3)nc2C(N)=NS1(=O)=O,20%
30 µg/mL,–,CCN1c2ncc(C)nc2C(N)=NS1(=O)=O,67%
30 µg/mL,–,CCN1c2nc(C)c(-c3ccccc3)nc2C(N)=NS1(=O)=O,93%
3 µg/mL,–,Cc1nc2c(nc1C)N(C)S(=O)(=O)N=C2N,92%
–,inactive,CCOC(=O)CN1c2nc(C)c(C)nc2C(N)=NS1(=O)=O,15%
–,inactive,CCN1c2nccnc2C(N)=NS1(=O)=O,13%
30 µg/mL,–,CCN1c2ncc(C(C)C)nc2C(N)=NS1(=O)=O,57%
30 µg/mL,–,CCN1c2nc(C(C)C)c(C)nc2C(N)=NS1(=O)=O,55%
3 µg/mL,–,CCN1c2nc(-c3ccccc3)cnc2C(N)=NS1(=O)=O,95%
10 µg/mL,–,CCc1cnc2c(n1)C(N)=NS(=O)(=O)N2CC,72%
30 µg/mL,–,Cc1nc2c(nc1C)N(CCO)S(=O)(=O)N=C2N,59%
30 µg/mL,–,CCCN1c2nc(CC)c(C)nc2C(N)=NS1(=O)=O,51%
–,inactive,CCCc1nc2c(nc1C)C(N)=NS(=O)(=O)N2CC,34%
10 µg/mL,–,CCN1c2nc3c(nc2C(N)=NS1(=O)=O)CCCC3,82%
10 µg/mL,–,CCc1nc2c(nc1C)N(CC)S(=O)(=O)N=C2N,95%
–,inactive,CCN1c2nc(C(C)C)c(C(C)C)nc2C(N)=NS1(=O)=O,0%
30 µg/mL,–,CCc1nc2c(nc1C)C(NN)=NS(=O)(=O)N2CC,72%
3 µg/mL,–,CCN1c2nc(-c3ccccc3)c(C)nc2C(N)=NS1(=O)=O,100%
10 µg/mL,–,CN1c2nc3c(nc2C(N)=NS1(=O)=O)CCCCC3,88%
30 µg/mL,–,CCN1c2ncc(C(C)(C)C)nc2C(N)=NS1(=O)=O,86%
30 µg/mL,–,CCc1cnc2c(n1)N(CC)S(=O)(=O)N=C2N,80%
–,inactive,CCN1c2nc(C)cnc2C(N)=NS1(=O)=O,42%
–,inactive,Cc1nc2c(nc1C)N(CC(=O)O)S(=O)(=O)N=C2N,13%
3 µg/mL,–,CCc1nc2c(nc1C)C(N)=NS(=O)(=O)N2C,95%
30 µg/mL,–,CCN1c2nc(-c3ccccc3)c(Br)nc2C(N)=NS1(=O)=O,63%
30 µg/mL,–,CCCN1c2nc(C)c(C)nc2C(N)=NS1(=O)=O,58%
10 µg/mL,–,CCN1c2nc(C)c(Br)nc2C(N)=NS1(=O)=O,88%

# More lines, now with the values behind:
Structure (SMILES),MIC (Cavia porcellus [1]),MIC (Cavia porcellus [3]),inhibition at 30 µg/mL (Cavia porcellus [2])
Cn1c(=O)c2nc[nH]c2n(C)c1=O.O [THEOPHYLLINE],30 µg/mL,–,60%
Cc1cnc2c(n1)C(N)=NS(=O)(=O)N2C,–,inactive,45%
CN1c2nccnc2C(N)=NS1(=O)=O,–,inactive,22%
CCNC1=NS(=O)(=O)N(CC)c2ncc(C)nc21,30 µg/mL,–,63%
CCN1c2nc(-c3ccccc3)c(-c3ccccc3)nc2C(N)=NS1(=O)=O,–,inactive,24%
CCc1nc2c(nc1C)C(NCCO)=NS(=O)(=O)N2CC,–,inactive,41%
CN1c2ncc(-c3ccccc3)nc2C(N)=NS1(=O)=O,30 µg/mL,–,56%
CCOC(=O)CN1c2nc(-c3ccccc3)cnc2C(N)=NS1(=O)=O,10 µg/mL,–,72%
CCNC1=NS(=O)(=O)N(CC)c2ncc(-c3ccccc3)nc21,10 µg/mL,–,74%
Cc1nc2c(nc1C)N(C)S(=O)(=O)N=C2NCc1ccccn1,–,inactive,31%
CCN1c2nc(C)c(C)nc2C(N)=NS1(=O)=O,–,–,33%
CN1c2nc(-c3ccccc3)c(Cl)nc2C(N)=NS1(=O)=O,30 µg/mL,–,86%
CCOC(=O)CN1c2ncc(C)nc2C(N)=NS1(=O)=O,–,inactive,20%
CCN1c2ncc(C)nc2C(NCc2ccccc2)=NS1(=O)=O,–,inactive,27%
CCc1nc2c(nc1C)C(NCCN(C)C)=NS(=O)(=O)N2CC,–,inactive,34%
Cc1nc2c(nc1-c1ccccc1)C(N1CCCC1)=NS(=O)(=O)N2C,–,inactive,10%
CCc1nc2c(nc1C)C(NC)=NS(=O)(=O)N2CC,30 µg/mL,–,75%
CN1c2nc(-c3ccccc3)cnc2C(NCCN)=NS1(=O)=O,–,inactive,6%
CN1c2nc(-c3ccccc3)cnc2C(NN)=NS1(=O)=O,10 µg/mL,–,81%
CCCCc1nc2c(nc1C)C(N)=NS(=O)(=O)N2C,10 µg/mL,–,64%
CCN1c2nc(-c3ccccc3)cnc2C(NCc2ccccc2)=NS1(=O)=O,–,inactive,20%
